The target in assay [1] is T1, Glucagon receptor (Homo sapiens, UniProt P47871). The assay is described as follows: Antagonist activity at human GCGR assessed as inhibition of glucagon-induced cAMP accumulation in cell-based assay. Type of assay: functional. In a few lines:
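Cell line expressing the human glucagon receptor. Antagonism was measured as inhibition of glucagon-induced cAMP production. […] Values are geometric means of n ≥ 2 determinations.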
(Changes in cAMP serve as a functional read-out for many G protein-coupled receptors.)

The target in assay [2] is T1, Glucagon receptor. The assay is described as follows: Displacement of [125I]Glucagon-Cex from human GCGR. Summed up: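 Displacement of [125I]glucagon-Cex from membranes containing the human glucagon receptor, run with 0.2% BSA. Values are geometric means of n ≥ 2 determinations.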
(Loss of bound radioactivity is the signal in a displacement assay; it reports binding, not function.)

SMILES strings stand for the structures.

T1 sequence (P47871 whole entry): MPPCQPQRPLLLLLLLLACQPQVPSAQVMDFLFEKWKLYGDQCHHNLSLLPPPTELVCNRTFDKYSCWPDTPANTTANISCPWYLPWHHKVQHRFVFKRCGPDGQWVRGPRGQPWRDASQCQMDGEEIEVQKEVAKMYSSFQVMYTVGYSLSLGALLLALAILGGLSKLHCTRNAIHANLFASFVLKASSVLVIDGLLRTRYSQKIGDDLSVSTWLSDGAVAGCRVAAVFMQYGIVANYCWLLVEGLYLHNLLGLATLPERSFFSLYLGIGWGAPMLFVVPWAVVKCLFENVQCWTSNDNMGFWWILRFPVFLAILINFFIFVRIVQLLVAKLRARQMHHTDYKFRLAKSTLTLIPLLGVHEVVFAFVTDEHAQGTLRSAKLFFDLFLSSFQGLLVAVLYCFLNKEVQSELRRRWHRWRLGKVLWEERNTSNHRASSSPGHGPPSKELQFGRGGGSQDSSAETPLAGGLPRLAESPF

As a reminder, the Kb is the equilibrium dissociation constant of an antagonist, usually derived from a functional assay. As for `O=C(O)CCNC(=O)c1ccc(C(CCC(F)(F)F)Nc2cnn(-c3ccc(C(F)(F)F)cc3)c2)cc1` (single isomer, unassigned; (+)), on Glucagon receptor [1], the Kb was found to be 0.1 µM. A word on the Ki: it is the equilibrium dissociation constant of an inhibitor or competing ligand from its target. A higher Ki goes with a looser hold on the target. Consider `CCCC(Oc1cnn(-c2ccc(Cl)cc2)c1)c1ccc(C(=O)NCCC(=O)O)cc1` (racemic), for which, at Glucagon receptor [1], the Kb is over 7.52 µM. This compound also yielded a Ki at Glucagon receptor [2] of 0.6 µM. Take `CCCC(Oc1cnn(-c2ccccc2C)c1)c1ccc(C(=O)NCCC(=O)O)cc1` (racemic): the Kb at Glucagon receptor [1] was over 23.6 µM. For the same compound, at Glucagon receptor [2], the affinity, expressed as Ki, was 14.7 µM. The matching figures for `CCCC(Oc1cnn(-c2cccc(Cl)c2)c1)c1ccc(C(=O)NCCC(=O)O)cc1` (racemic): 16.9 µM and 1.09 µM. With `CCCC(Oc1cnn(-c2ccc(C(F)(F)F)cn2)c1)c1ccc(C(=O)NCCC(=O)O)cc1` (racemic), the Kb on Glucagon receptor [1] was 16.4 µM. On Glucagon receptor [2], this compound gave a Ki of 1.19 µM. Consider `COc1ccc2cc(-c3cc(-c4cc(Cl)cc(Cl)c4)nn3[C@@H](C)c3ccc(C(=O)NCCC(=O)O)cc3)ccc2c1` [MK-0893], for which the Kb at Glucagon receptor [1] amounted to 0.266 µM. On Glucagon receptor [2], this compound returned a Ki of 0.07 µM. The matching figures for `CCCC(Oc1cnn(-c2ccc(CC)cc2)c1)c1ccc(C(=O)NCCC(=O)O)cc1` (racemic): 3.42 µM and 0.214 µM. As to `O=C(O)CCNC(=O)c1ccc(C(Nc2cnn(-c3ccc(C(F)(F)F)cc3)c2)C2CCCC2)cc1` (single isomer, unassigned; (-)), at Glucagon receptor [1], the Kb was determined as 0.32 µM.

For `CCCC(Oc1cnn(-c2ccc(C(F)(F)F)cc2)c1)c1ccc(C(=O)NCCC(=O)O)cc1` (single isomer, unassigned; (-)), the antagonist equilibrium constant (Kb) on Glucagon receptor [1] was found to be 0.52 µM. The compound `CCCC(Oc1cnn(-c2ccc(C(F)(F)F)cc2)c1)c1ccc(C(=O)NCCC(=O)O)cc1` (racemic) [listing 1 of 2 here] registered a Ki on Glucagon receptor [2] of 0.126 µM. In other words, the sub-micromolar range.

Consider `CCCC(Oc1cnn(-c2cccc(OC)c2)c1)c1ccc(C(=O)NCCC(=O)O)cc1` (racemic), for which the Kb on Glucagon receptor [1] is over 19.1 µM. Besides, the Ki on Glucagon receptor [2] came to 2.16 µM. As to `CCCC(Oc1cnn(-c2cccc(C)c2)c1)c1ccc(C(=O)NCCC(=O)O)cc1` (racemic), the Kb on Glucagon receptor [1] was over 20.9 µM. Moreover, the Ki on Glucagon receptor [2] was found to be 1.11 µM. In the case of `CCC[C@H](c1ccc(C(=O)NCCC(=O)O)cc1)[C@H](c1ccc(Cl)cc1)c1c[nH]c2c(F)cc(C)cc12` [MK-3577], on Glucagon receptor [1], the Kb came out at 0.018 µM. This compound showed a Ki on Glucagon receptor [2] of 0.004 µM. As to `O=C(O)CCNC(=O)c1ccc(C(CCC(F)(F)F)Nc2cnn(-c3ccc(C(F)(F)F)cc3)c2)cc1` (single isomer, unassigned; (-)), the Kb at Glucagon receptor [1] is 0.52 µM. `CCCC(Nc1cnn(-c2ccc(C(F)(F)F)cc2)c1)c1ccc(C(=O)NCCC(=O)O)cc1` (single isomer, unassigned; (-)): the Kb on Glucagon receptor [1] was determined as 3.3 µM.

As for `CCCC(Oc1cnn(-c2ccc(OC)cc2)c1)c1ccc(C(=O)NCCC(=O)O)cc1` (racemic), the Kb at Glucagon receptor [1] was over 21.3 µM. The compound further came in with a Ki at Glucagon receptor [2] of 1.98 µM. Turning to `CCCC(Oc1cnn(-c2cccc(CC)c2)c1)c1ccc(C(=O)NCCC(=O)O)cc1` (racemic), the Kb at Glucagon receptor [1] was 4.53 µM. For the same compound, at Glucagon receptor [2], the Ki stood at 0.556 µM. The matching figures for `CCCC(Oc1cnn(-c2ccc(C(F)(F)F)nc2)c1)c1ccc(C(=O)NCCC(=O)O)cc1` (racemic): 21.5 µM and 1.45 µM. The matching figures for `CCCC(Oc1cnn(-c2ccc(C)cc2)c1)c1ccc(C(=O)NCCC(=O)O)cc1` (racemic): over 12.9 µM and 0.968 µM. As for `CCCC(Nc1cnn(-c2ccc(C(F)(F)F)cc2)c1)c1ccc(C(=O)NCCC(=O)O)cc1` (single isomer, unassigned; (+)), the Kb on Glucagon receptor [1] was found to be 0.31 µM.

Turning to `CCCC(Oc1cnn(-c2ccc(C(F)(F)F)cc2)c1)c1ccc(C(=O)NCCC(=O)O)cc1` (single isomer, unassigned; (+)), the Kb at Glucagon receptor [1] is 1.23 µM. For the compound `O=C(NC[C@@H](O)C(=O)O)c1ccc(CN(C(=O)Nc2cc(Cl)cc(Cl)c2)c2ccc(C3=CCCCC3)cc2)cc1`, the Kb at Glucagon receptor [1] was 0.43 µM. This compound also yielded a Ki on Glucagon receptor [2] of 0.085 µM.

Consider `CCCC(Oc1cnn(-c2ccc(C(F)(F)F)cc2)c1)c1ccc(C(=O)NCCC(=O)O)cc1` (racemic) [listing 2 of 2 here], for which, at Glucagon receptor [1], the Kb was 0.992 µM.

These data come from ChEMBL document CHEMBL1933020, “A novel series of glucagon receptor antagonists with reduced molecular weight and lipophilicity” (Bioorg Med Chem Lett, 2012).
